Data from ChEMBL document CHEMBL1121369, “Antihypertensive (2-aminoethyl)thiourea derivatives. 1” (J Med Chem, 1980).
Several values for one entry are separate records, joined by “and”; a condition that tells them apart may be missing. Identical values can stand only once.

Legend:
[1] = test system: Rattus norvegicus; assay: Compound is measured for oral antihypertensive activity in groups of 6-12 conscious spontaneously hypertensive rats at 60 mg/kg; format: functional
Procedure, shortened: (§1)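 Male spontaneously hypertensive rats of Wistar–Okamoto origin (12–15 weeks old, bred in-house) were dosed orally, in groups of 6–12 and conscious. Each rat was warmed for 5–10 min at 37–38 °C, then restrained. Systolic pressure was read indirectly at the tail with an occluding cuff and a piezoelectric pulse transducer, before dosing and at 1, 3, 6 and 24 h after.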

[2] = test system: Rattus norvegicus; assay: Compound is measured for oral antihypertensive activity in groups of 6-12 conscious spontaneously hypertensive rats at 85 mg/kg; format: functional; procedure, shortened: as §1
[3] = test system: Rattus norvegicus; assay: Compound is measured for oral antihypertensive activity in groups of 6-12 conscious spontaneously hypertensive rats at 160 mg/kg; Range is 15-20%; format: functional; procedure, shortened: as §1
[4] = test system: Rattus norvegicus; assay: Compound is measured for oral antihypertensive activity in groups of 6-12 conscious spontaneously hypertensive rats at 10 mg/kg; Range is 15-20%; format: functional; procedure, shortened: as §1
[5] = test system: Rattus norvegicus; assay: Compound is measured for oral antihypertensive activity in groups of 6-12 deoxy-corticosterone-sodium hypertensive (DOCA-Na) rats at 10 mg/kg; Range is 15-20%; format: functional
Procedure, shortened: (§2)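 DOCA-Na rats were given two weeks to become hypertensive (systolic above 200 mmHg) and were then dosed orally, in groups of 6–12 and unanesthetized. Rats were warmed for 5–10 min at 37–38 °C and restrained. Systolic tail pressure was read with a cuff and pneumatic pulse transducer, before dosing and at 1, 3, 6 and 24 h post-dose.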

[6] = test system: Rattus norvegicus; assay: Compound is measured for oral antihypertensive activity in groups of 6-12 deoxy-corticosterone-sodium hypertensive (DOCA-Na) rats at 10 mg/kg(fall in systolic blood pressure 6-24 hr after dosing); format: functional, Artery; procedure, shortened: as §2
[7] = test system: Rattus norvegicus; assay: Compound is measured for oral antihypertensive activity in groups of 6-12 conscious spontaneously hypertensive rats at 75 mg/kg; format: functional; procedure, shortened: as §1
[8] = test system: Rattus norvegicus; assay: Compound is measured for oral antihypertensive activity in groups of 6-12 conscious spontaneously hypertensive rats at 100 mg/kg; format: functional; procedure, shortened: as §1
[9] = test system: Rattus norvegicus; assay: Compound is measured for oral antihypertensive activity in groups of 6-12 conscious spontaneously hypertensive rats at 175 mg/kg; format: functional; procedure, shortened: as §1
[10] = test system: Rattus norvegicus; assay: Compound is measured for oral antihypertensive activity in groups of 6-12 conscious spontaneously hypertensive rats at 250 mg/kg; format: functional; procedure, shortened: as §1
[11] = test system: Rattus norvegicus; assay: Compound is measured for oral antihypertensive activity in groups of 6-12 conscious spontaneously hypertensive rats at 45 mg/kg; Range is 10-15%; format: functional; procedure, shortened: as §1
[12] = test system: Rattus norvegicus; assay: Compound is measured for oral antihypertensive activity in groups of 6-12 conscious spontaneously hypertensive rats at 100 mg/kg; Range is 15-20%; format: functional; procedure, shortened: as §1
[13] = test system: Rattus norvegicus; assay: Compound is measured for oral antihypertensive activity in groups of 6-12 conscious spontaneously hypertensive rats at 10 mg/kg; format: functional; procedure, shortened: as §1
[14] = in vivo; details: blood, po
[15] = test system: Rattus norvegicus; assay: Compound is measured for oral antihypertensive activity in groups of 6-12 conscious spontaneously hypertensive rats at 0.5 mg/kg; format: functional; procedure, shortened: as §1
[16] = test system: Canis familiaris; assay: (§3) Oral dose required to cause 20% fall in blood pressure; format: functional, Canis lupus familiaris
[17] = test system: Monkey; assay: (§4) Oral dose required to cause 20% fall in sedation; Increase in foot shock rate; format: functional
Procedure, shortened: (§5)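 Male Charles River C-D rats and squirrel monkeys were trained to press a lever at a stable rate to postpone a 5-s foot shock, given every 20 s on failure. Drugs were given orally, with control sessions before, between and after test sessions. Avoidance-rate decrease and the increase in shocks/hour were recorded. Significance threshold: a 12% decrease or 4 extra shocks/hour (p ≤ 0.05).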

[18] = Therapeutic ratio is oral dose producing sedation/reduction in blood pressure; format: ADME, tissue-based
[19] = test system: Rattus norvegicus; assay: as §3; format: functional
[20] = test system: Rattus norvegicus; assay: Compound is measured for oral antihypertensive activity in groups of 6-12 deoxy-corticosterone-sodium hypertensive (DOCA-Na) rats at 0.5 mg/kg; format: functional; procedure, shortened: as §2
[21] = test system: Rattus norvegicus; assay: Compound is measured for oral antihypertensive activity in groups of 6-12 conscious spontaneously hypertensive rats at 250 mg/kg; Range is 10-15%; format: functional; procedure, shortened: as §1
[22] = test system: Rattus norvegicus; assay: Compound is measured for oral antihypertensive activity in groups of 6-12 deoxy-corticosterone-sodium hypertensive (DOCA-Na) rats at 10 mg/kg; Range is 10-15%; format: functional; procedure, shortened: as §2
[23] = test system: Rattus norvegicus; assay: Compound is measured for oral antihypertensive activity in groups of 6-12 deoxy-corticosterone-sodium hypertensive (DOCA-Na) rats at 10 mg/kg; format: functional; procedure, shortened: as §2
[24] = test system: Canis familiaris; assay: Oral dose required to cause 20% fall in sedation; Range is 30-60; format: functional, Canis lupus familiaris
[25] = test system: Rattus norvegicus; assay: Oral dose required to cause 20% fall in sedation; Decrease spontaneous motor activity; format: functional
Procedure, shortened: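 Normotensive rats were dosed orally. Spontaneous motor activity was counted with an electronic motility meter over a 10-min period starting 1 h after dosing. The dose was estimated from dose–response curves, with 95% fiducial limits.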

[26] = test system: Rattus norvegicus; assay: Compound is measured for oral antihypertensive activity in groups of 6-12 deoxy-corticosterone-sodium hypertensive (DOCA-Na) rats at 10 mg/kg (fall in systolic blood pressure 6-24 hr after dosing); format: functional, Artery; procedure, shortened: as §2
[27] = Therapeutic ratio is oral dose producing sedation/reduction in blood pressure; Range is 30-60; format: ADME, tissue-based
[28] = test system: Rattus norvegicus; assay: Compound is measured for oral antihypertensive activity in groups of 6-12 conscious spontaneously hypertensive rats at 1 mg/kg; Range is 15-20%; format: functional; procedure, shortened: as §1
[29] = test system: Rattus norvegicus; assay: as §4; format: functional; procedure, shortened: as §5
[30] = test system: Rattus norvegicus; assay: Compound is measured for oral antihypertensive activity in groups of 6-12 conscious spontaneously hypertensive rats at 10 mg/kg (fall in systolic blood pressure 6-24 hr after dosing); format: functional, Artery; procedure, shortened: as §1
[31] = test system: Rattus norvegicus; assay: Compound is measured for oral antihypertensive activity in groups of 6-12 deoxy-corticosterone-sodium hypertensive (DOCA-Na) rats at 1 mg/kg; Range is 15-20%; format: functional; procedure, shortened: as §2
[32] = test system: Rattus norvegicus; assay: Compound is measured for oral antihypertensive activity in groups of 6-12 conscious spontaneously hypertensive rats at 200 mg/kg; Range is 15-20%; format: functional; procedure, shortened: as §1
[33] = test system: Rattus norvegicus; assay: Compound is measured for oral antihypertensive activity in groups of 6-12 conscious spontaneously hypertensive rats at 10 mg/kg(fall in systolic blood pressure 6-24 hr after dosing); format: functional, Artery; procedure, shortened: as §1
[34] = test system: Rattus norvegicus; assay: Compound is measured for oral antihypertensive activity in groups of 6-12 deoxy-corticosterone-sodium hypertensive (DOCA-Na) rats at 1 mg/kg; format: functional; procedure, shortened: as §2
[35] = test system: Rattus norvegicus; assay: Compound is measured for oral antihypertensive activity in groups of 6-12 conscious spontaneously hypertensive rats at 1 mg/kg (fall in systolic blood pressure 6-24 hr after dosing); format: functional, Artery; procedure, shortened: as §1
[36] = test system: Rattus norvegicus; assay: Compound is measured for oral antihypertensive activity in groups of 6-12 deoxy-corticosterone-sodium hypertensive (DOCA-Na) rats at 5 mg/kg; Range is 10-15%; format: functional; procedure, shortened: as §2
[37] = test system: Rattus norvegicus; assay: Compound is measured for oral antihypertensive activity in groups of 6-12 conscious spontaneously hypertensive rats at 30 mg/kg; format: functional; procedure, shortened: as §1
[38] = test system: Rattus norvegicus; assay: Compound is measured for oral antihypertensive activity in groups of 6-12 conscious spontaneously hypertensive rats at 50 mg/kg(fall in systolic blood pressure 6-24 hr after dosing); format: functional, Artery; procedure, shortened: as §1
[39] = test system: Rattus norvegicus; assay: Compound is measured for oral antihypertensive activity in groups of 6-12 deoxy-corticosterone-sodium hypertensive (DOCA-Na) rats at 60 mg/kg(fall in systolic blood pressure 6-24 h after dosing); format: functional, Artery; procedure, shortened: as §2

Structure (SMILES): CN1CCN(/C(S)=N/c2c(Cl)cccc2Cl)CC1.Cl
- Effect [1]: <10%

Structure (SMILES): CNCCN(C)/C(S)=N/c1c(Cl)cccc1Cl.O=C(O)/C=C\C(=O)O
- Effect [2]: <10%

Structure (SMILES): CN1CCN(CC/N=C(\S)Nc2c(Cl)cccc2Cl)CC1.Cl.Cl
- Effect [3]: 15%

Structure (SMILES): CS/C(=N\CCN)Nc1c(Cl)cccc1Cl
- Effect [4]: 15%
- Effect [5]: 15%

Structure (SMILES): Cc1cccc(C)c1/N=C(\S)NCCN.O=C(O)CCC(=O)O
- Effect [6]: >20%
- Effect [4]: 15%

Structure (SMILES): N#CCCNC(=S)Nc1c(Cl)cccc1Cl
- Effect [7]: <10%

Structure (SMILES): NC(=O)CC/N=C(\S)Nc1c(Cl)cccc1Cl
- Effect [8]: <10%

Structure (SMILES): OCC/N=C(\S)Nc1c(Cl)cccc1Cl
- Effect [9]: <10%

Structure (SMILES): N/N=C(\S)Nc1c(Cl)cccc1Cl
- Effect [10]: <10%

Structure (SMILES): Cl.N=C(N)CC/N=C(\S)Nc1c(Cl)cccc1Cl
- Effect [8]: <10%

Structure (SMILES): CCN(CC)CC/N=C(\S)Nc1c(Cl)cccc1Cl.Cl
- Effect [11]: 10%

Structure (SMILES): NS(=O)(=O)CC/N=C(\S)Nc1c(Cl)cccc1Cl
- Effect [12]: 15%

Structure (SMILES): CCOC(=O)CC/N=C(\S)Nc1c(Cl)cccc1Cl
- Effect [8]: <10%

Structure (SMILES): Cl.NCC/N=C(\S)Nc1ccccc1
- Effect [13]: <10%

Structure (SMILES): COc1cccc(OC)c1/N=C(\S)NCCN.O=C(O)/C=C\C(=O)O
- Effect [8]: <10%

Structure (SMILES): Clc1cccc(Cl)c1NC1=NCCN1 [CLONIDINE]
- selectivity ratio [14]: 0.8
- Effect [15]: >20%
- Dose [16]: 0.3 mg/kg
- Dose [17]: 0.7 mg/kg
- Ratio [18]: 3
- selectivity ratio [18]: 1.83
- Dose [19]: 0.06 mg/kg
- Effect [20]: >20%

Structure (SMILES): Cc1ccc(/N=C(\S)NCCN)c(Cl)c1.O=C(O)/C=C\C(=O)O
- Effect [8]: <10%

Structure (SMILES): NCC/N=C(\N)Nc1c(Cl)cccc1Cl
- Effect [21]: 10%
- Effect [22]: 10%

Structure (SMILES): NCCNC(=O)Nc1c(Cl)cccc1Cl
- Effect [23]: <10%
- Effect [10]: <10%

Structure (SMILES): CCO.NCC/N=C(\S)Nc1c(F)cccc1F.O=C(O)CCC(=O)O
- Effect [23]: <10%
- Effect [13]: <10%

Structure (SMILES): Cc1ccc(/N=C(\S)NCCN)c(C)c1.O=C(O)/C=C\C(=O)O
- Effect [8]: <10%

Structure (SMILES): CC(=O)NCC/N=C(\N)Nc1c(Cl)cccc1Cl
- Effect [23]: <10%
- Effect [10]: <10%

Structure (SMILES): NCC/N=C(\S)Nc1c(Cl)cccc1Cl.O=C(O)/C=C\C(=O)O
- Dose [24]: 30 mg/kg
- Effect [15]: <10%
- Dose [16]: 1 mg/kg
- Dose [25]: 0.69 mg/kg
- Effect [26]: >20%
- selectivity ratio [27]: 30
- Effect [28]: 15%
- Dose [17]: >64 mg/kg
- Dose [29]: 1.7 mg/kg
- Ratio [18]: 0.28 and 0.71
- Dose [19]: 2.4 mg/kg
- Effect [20]: <10%
- Effect [30]: >20%
- Effect [31]: 15%

Structure (SMILES): NCCC/N=C(\S)Nc1c(Cl)cccc1Cl
- Effect [32]: 15%

Structure (SMILES): CNCC/N=C(\S)Nc1c(Cl)cccc1Cl.O=C(O)/C=C\C(=O)O
- Effect [8]: <10%

Structure (SMILES): NCC/N=C(\S)Nc1cccc(Cl)c1Cl.O=C(O)/C=C\C(=O)O
- Effect [33]: >20%
- Effect [6]: >20%
- Effect [15]: <10%
- Effect [34]: <10%
- Effect [35]: >20%
- Effect [36]: 10%

Structure (SMILES): NCC/N=C(\S)Nc1c(Br)cccc1Br
- Effect [33]: >20%
- Effect [6]: >20%
- Effect [28]: 15%

Structure (SMILES): Cl.S=C(NCCN1CCCCC1)Nc1c(Cl)cccc1Cl
- Effect [37]: <10%

Structure (SMILES): O=C(O)CC/N=C(\S)Nc1c(Cl)cccc1Cl
- Effect [8]: <10%

Structure (SMILES): NCC/N=C(\S)Nc1c(Cl)cc([N+](=O)[O-])cc1Cl.O=C(O)/C=C\C(=O)O
- Effect [38]: >20%
- Effect [13]: <10%

Structure (SMILES): N/C(S)=N/c1c(Cl)cccc1Cl
- Effect [39]: < 10%
- Effect [1]: <10%

Structure (SMILES): NCC/N=C(\S)Nc1c(Cl)cc(Cl)cc1Cl.O=C(O)/C=C\C(=O)O
- Effect [13]: <10%
- Effect [12]: 15%
